# From ChEMBL document CHEMBL1649493, “Genetic and biochemical characterization of the first extended-spectrum CARB-type beta-lactamase, RTG-4, from Acinetobacter baumannii” (Antimicrob Agents Chemother, 2009)
# Tests used:
# Escherichia coli [1] = assay: Antibacterial activity against Escherichia coli TOP10 harboring recombinant plasmid RTG4-V49 by Etest method; type: functional
# Escherichia coli [2] = assay: Antibacterial activity against Escherichia coli TOP10 by Etest method; type: functional
# Outline: (§1)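 MICs read by Etest on Mueller-Hinton agar plates incubated at 37°C. Recombinant E. coli TOP10 carried the cloned β-lactamase gene on plasmid pBK-CMV; the host strain alone was tested alongside.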
# [3] = Ratio of Kcat to Km for recombinant beta-lactamase RTG4 expressed in Escherichia coli TOP10 by nitrocefin hydrolysis assay
# Escherichia coli [4] = assay: Antibacterial activity against Escherichia coli TOP10 harboring beta-lactamase RTG3 gene by Etest method; type: functional; outline: as §1
# [5] = Activity of recombinant beta-lactamase RTG4 expressed in Escherichia coli TOP10 assessed as Ratio of Kcat to Km by nitrocefin hydrolysis assay relative to benzylpenicillin; set-up: scale not given: the % may be the effect or the level left
# Escherichia coli [6] = assay: Antibacterial activity against Escherichia coli TOP10 harboring recombinant plasmid RTG4-S69 by Etest method; type: functional
# Escherichia coli [7] = assay: Antibacterial activity against Escherichia coli TOP10 harboring recombinant plasmid RTG4-S69-V49 by Etest method; type: functional
# Escherichia coli [8] = assay: Antibacterial activity against Escherichia coli TOP10 harboring beta-lactamase RTG4 gene by Etest method; type: functional; outline: as §1
# [9] = Inhibition of recombinant beta-lactamase RTG3 expressed in Escherichia coli TOP10 by benzylpenicillin hydrolysis assay
# [10] = Inhibition of recombinant beta-lactamase RTG4 expressed in Escherichia coli TOP10 by benzylpenicillin hydrolysis assay
# Acinetobacter baumannii [11] = assay: Antimicrobial activity against Acinetobacter baumannii CIP70.10 harboring beta-lactamase RTG3 gene by […]; type: functional
# Acinetobacter baumannii [12] = assay: Antimicrobial activity against Acinetobacter baumannii CIP70.10 by […]; type: functional
# Acinetobacter baumannii [13] = assay: Antimicrobial activity against Acinetobacter baumannii by […]; type: functional
# Outline: (§2)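 MICs were determined by Etest on Mueller-Hinton agar at 37°C. Where indicated, clavulanic acid or tazobactam was added at 4 μg/ml.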
# Acinetobacter baumannii [14] = assay: Antimicrobial activity against Acinetobacter baumannii CIP70.10 harboring beta-lactamase RTG4 gene by […]; type: functional
# Acinetobacter baumannii [15] = assay: Antimicrobial activity against Acinetobacter baumannii CIP70.10 harboring beta-lactamase RTG3 gene by […] in presence of 4 ug/ml Tazobactam; type: functional
# Acinetobacter baumannii [16] = assay: Antimicrobial activity against Acinetobacter baumannii CIP70.10 harboring beta-lactamase RTG4 gene by […] in presence of 4 ug/ml Tazobactam; type: functional
# Acinetobacter baumannii [17] = assay: Antimicrobial activity against Acinetobacter baumannii CIP70.10 by […] in presence of 4 ug/ml Tazobactam; type: functional; outline: as §2
# Acinetobacter baumannii [18] = assay: Antimicrobial activity against Acinetobacter baumannii by […] in presence of 4 ug/ml Tazobactam; type: functional; outline: as §2
# Escherichia coli [19] = assay: Antibacterial activity against Escherichia coli TOP10 harboring beta-lactamase RTG3 gene by Etest method in presence of 4 ug/ml beta-lactamase inhibitor clavulanic acid; type: functional
# Outline: (§3)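 MICs read by Etest on Mueller-Hinton agar at 37°C, with β-lactams combined with clavulanic acid at 4 μg/ml. The strains were E. coli TOP10 carrying the cloned RTG gene or the site-directed mutant plasmids (Thr69Ser, Ala49Val, or both).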
# Escherichia coli [20] = assay: Antibacterial activity against Escherichia coli TOP10 harboring beta-lactamase RTG4 gene by Etest method in presence of 4 ug/ml beta-lactamase inhibitor clavulanic acid; type: functional; outline: as §3
# Acinetobacter baumannii [21] = assay: Antimicrobial activity against Acinetobacter baumannii CIP70.10 harboring beta-lactamase RTG3 gene by […] in presence of 4 ug/ml beta-lactamase inhibitor clavulanic acid; type: functional
# Escherichia coli [22] = assay: Antibacterial activity against Escherichia coli TOP10 by Etest method in presence of 4 ug/ml beta-lactamase inhibitor clavulanic acid; type: functional
# Outline: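 MICs by Etest on Mueller-Hinton agar plates incubated at 37°C, with clavulanic acid at a fixed 4 μg/ml. The E. coli TOP10 host was tested with recombinant plasmids carrying the cloned HindIII fragment encoding RTG-4 or its site-directed variants (T69S, A49V).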
# Escherichia coli [23] = assay: Antibacterial activity against Escherichia coli TOP10 harboring recombinant plasmid RTG4-V49 by Etest method in presence of 4 ug/ml beta-lactamase inhibitor clavulanic acid; type: functional; outline: as §3
# Escherichia coli [24] = assay: Antibacterial activity against Escherichia coli TOP10 harboring recombinant plasmid RTG4-S69-V49 by Etest method in presence of 4 ug/ml beta-lactamase inhibitor clavulanic acid; type: functional; outline: as §3
# Acinetobacter baumannii [25] = assay: Antimicrobial activity against Acinetobacter baumannii CIP70.10 by […] in presence of 4 ug/ml beta-lactamase inhibitor clavulanic acid; type: functional; outline: as §2
# Escherichia coli [26] = assay: Antibacterial activity against Escherichia coli TOP10 harboring recombinant plasmid RTG4-S69 by Etest method in presence of 4 ug/ml beta-lactamase inhibitor clavulanic acid; type: functional; outline: as §3
# Acinetobacter baumannii [27] = assay: Antimicrobial activity against Acinetobacter baumannii by […] in presence of 4 ug/ml beta-lactamase inhibitor clavulanic acid; type: functional; outline: as §2
# Acinetobacter baumannii [28] = assay: Antimicrobial activity against Acinetobacter baumannii CIP70.10 harboring beta-lactamase RTG4 gene by […] in presence of 4 ug/ml beta-lactamase inhibitor clavulanic acid; type: functional
smiles,measurement,setting,value
CC(=O)OCC1=C(C(=O)O)N2C(=O)[C@@H](NC(=O)Cc3cccs3)[C@H]2SC1 [CEPHALOTHIN],MIC,Escherichia coli [1],64 µg/mL
same,MIC,Escherichia coli [2],4 µg/mL
same,kcat/Km,[3],0.006 µM⁻¹ s⁻¹
same,MIC,Escherichia coli [4],4 µg/mL
same,Activity,[5],0.04%
same,MIC,Escherichia coli [6],8 µg/mL
same,MIC,Escherichia coli [7],8 µg/mL
same,MIC,Escherichia coli [8],64 µg/mL
O=C(O)[C@H]1/C(=C/CO)O[C@@H]2CC(=O)N21 [CLAVULANIC ACID],IC50,[9],100 nM
same,IC50,[10],70 nM
C[C@@H](O)[C@H]1C(=O)N2C(C(=O)O)=C(SCCNC=N)C[C@H]12 [IMIPENEM ANHYDROUS],MIC,Acinetobacter baumannii [11],0.25 µg/mL
same,MIC,Acinetobacter baumannii [12],0.25 µg/mL
same,MIC,Acinetobacter baumannii [13],0.25 µg/mL
same,MIC,Acinetobacter baumannii [14],0.25 µg/mL
CCN1CCN(C(=O)N[C@@H](C(=O)N[C@@H]2C(=O)N3[C@@H]2SC(C)(C)[C@@H]3C(=O)O)c2ccccc2)C(=O)C1=O [PIPERACILLIN],MIC,Escherichia coli [1],> 256 µg/mL
same,MIC,Acinetobacter baumannii [15],128 µg/mL
same,MIC,Escherichia coli [2],1 µg/mL
same,kcat/Km,[3],0.5 µM⁻¹ s⁻¹
same,MIC,Acinetobacter baumannii [11],> 256 µg/mL
same,MIC,Acinetobacter baumannii [16],> 256 µg/mL
same,MIC,Escherichia coli [4],32 µg/mL
same,Activity,[5],35%
same,MIC,Acinetobacter baumannii [17],4 µg/mL
same,MIC,Escherichia coli [6],> 256 µg/mL
same,MIC,Acinetobacter baumannii [12],16 µg/mL
same,MIC,Acinetobacter baumannii [18],> 256 µg/mL
same,MIC,Acinetobacter baumannii [13],> 256 µg/mL
same,MIC,Escherichia coli [7],> 256 µg/mL
same,MIC,Escherichia coli [8],> 256 µg/mL
same,MIC,Acinetobacter baumannii [14],> 256 µg/mL
CC1(C)[C@H](C(=O)O)N2C(=O)C[C@H]2S1(=O)=O [SULBACTAM],IC50,[9],200 nM
same,IC50,[10],1500 nM
C[C@]1(Cn2ccnn2)[C@H](C(=O)O)N2C(=O)C[C@H]2S1(=O)=O [TAZOBACTAM],IC50,[9],100 nM
same,IC50,[10],350 nM
CC1(C)S[C@@H]2[C@H](NC(=O)[C@H](C(=O)O)c3ccsc3)C(=O)N2[C@H]1C(=O)O [TICARCILLIN],MIC,Escherichia coli [19],16 µg/mL
same,MIC,Escherichia coli [20],> 256 µg/mL
same,MIC,Acinetobacter baumannii [21],> 256 µg/mL
same,kcat/Km,[3],1.5 µM⁻¹ s⁻¹
same,MIC,Acinetobacter baumannii [11],> 256 µg/mL
same,MIC,Escherichia coli [22],2 µg/mL
same,MIC,Escherichia coli [23],> 256 µg/mL
same,Activity,[5],100%
same,MIC,Acinetobacter baumannii [12],8 µg/mL
same,MIC,Escherichia coli [24],> 256 µg/mL
same,MIC,Acinetobacter baumannii [25],8 µg/mL
same,MIC,Acinetobacter baumannii [13],> 256 µg/mL
same,MIC,Escherichia coli [26],> 256 µg/mL
same,MIC,Acinetobacter baumannii [27],> 256 µg/mL
same,MIC,Acinetobacter baumannii [14],> 256 µg/mL
same,MIC,Acinetobacter baumannii [28],> 256 µg/mL
